Assay outcomes (PubChem)
This excerpt belongs to a sample that is enriched for hits.
H69AR growth 86K: blocks growth of human H69AR lung tumor cells; 85,000 tested, 6% active; H69AR lung tumor viability, ATP luminescence, 72 h; active compounds read low; viability, % at 10 µM;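 active = viability at or below 40%; inactive = viability above 40%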;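 note: multidrug resistant small cell line overexpressing MRP-1 efflux transporter; 100% = mean luminescence of untreated control wells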
Fibroblast inh: blocks proliferation of human lung fibroblasts; LL 47 human lung fibroblast viability, ATP luminescence; active compounds read low; viability, % at 10 µM; 85,000 tested, 1.1% active; AID 719;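 active = viability at or below 50% in the single dose screen; inactive = viability above 50%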;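 note: compound exposure lasted 72 h before the ATP readout; 100% = median luminescence of untreated cell-only wells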
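Material: Human LL 47 lung fibroblast cells | Input: 1,150 cells/well | Buffer or medium: IMEM plus 15% FBS | Compound dosing: 0.1% DMSO in all compound wells | Times: Overnight cell rest, 72 h compound treatment at 37 °C | Signal: CellTiter-Glo luminescence measuring cellular ATP | Measure: % viability versus median cells-only luminescence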
bCat KO growth: beta-catenin-lacking colon tumor cell growth suppression; HCT116 beta-catenin knockout viability, CellTiter-Glo, 60 h; active compounds read low; viability, % at 10 µM; 140,000 tested, 1.5% active; AID 818;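 active = viability at or under a set limit, the compound median less 4 SD, cut at about 6% in these data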;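 note: 0% = Hyamine 1622 control at 20 µM and 100% = untreated cell control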
HUVEC inhibit: human endothelial cell proliferation inhibition | viability, % at 10 µM (by protocol) | 86,000 tested, 1.1% active | HUVEC proliferation, CellTiter-Glo luminescence, 72 h; active compounds read low;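 active = viability at or below 30%; inactive = viability above 30%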;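 note: 100% = median luminescence of DMSO-only cell control wells on each plate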
PTEN del growth: PTEN-deleted cell growth suppression; 140,000 tested, 1.2% active; HCT116 PTEN-null viability, CellTiter-Glo, 60 h; active compounds read low; viability, % at 10 µM;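 active = viability at or below a set limit, 4 SD under the median of all tested compounds, cut at about 3.7% in these data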;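 note: PTEN knockout HCT116 line with beta catenin targeted HCT116 as companion control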
* marks the source's active call; other numbers are inactive results; . = no result shown.

SMILES | H69AR growth 86K | Fibroblast inh | bCat KO growth | HUVEC inhibit | PTEN del growth
CCOC(=O)c1ccc(Oc2cc(C)nc(SC)n2)cc1 | 22* | 80 | 19 | 62 | 17
O=C(O)CCCNC(=O)c1cccc(C(=O)NCCCC(=O)O)n1 | . | . | 104 | . | 99
Cc1cccc(-n2nc3c([n+]2[O-])CCc2nonc2-3)c1C | . | . | 91 | . | 104
C=CCn1c(Cc2csc(N)n2)nnc1SCC(=O)Nc1ccccc1C(F)(F)F | 99 | 99 | 96 | 94 | 96
CCCCS/C(=C(/C#N)C(N)=O)c1cc2c([nH]1)CCCC2 | 5.2* | 67 | 20 | 69 | 23
Cc1ccc(C(=O)O/N=C(\N)c2cccnc2)cc1[N+](=O)[O-] | . | . | 100 | . | 99
COc1ccc(C(C(=O)NC2CCCC2)N(C(=O)c2ccoc2C)c2ccc(C)cc2)cc1 (stereo unspecified) | . | . | 60 | . | 57
CCOc1ccc2nc(NC(=O)CSc3nc4cccnc4n3C)sc2c1 | 26* | 97 | 81 | 68 | 74
COC(=O)/C(=C1/Oc2ccc(C(C)(C)C)cc2S1)C(F)(F)F | . | . | 98 | . | 104
CCOC(=O)c1nnc(-c2ccc(C)cc2)nc1Oc1ccccc1Cl | . | . | 86 | . | 102
COc1ccccc1-c1nnc(NC(=O)c2ccc(S(=O)(=O)N(C)Cc3ccccc3)cc2)o1 | 22* | 67 | 22 | 17* | 18
CCOC(=O)c1ccc(NC(=O)Cn2ncc(Cl)c(Cl)c2=O)cc1 | . | . | 1.7* | . | 1.8*
COC(=O)c1ccccc1NC(=S)N(Cc1ccc2c(c1)OCO2)Cc1cc2ccc(OC)cc2[nH]c1=O | . | . | 72 | . | 67
Cc1ccc(-c2nn(CC(=O)NCCN3CCOCC3)c(=O)c3ccccc23)cc1 | 93 | 100 | 87 | 95 | 95
FC(F)(F)c1cccc(NC(=S)NCC2COc3ccccc3O2)c1 (stereo unspecified) | . | . | 80 | . | 89
CCc1ccc(Nc2cc(=O)n(C3CCCCC3)c(=O)[nH]2)cc1 | 16* | 85 | 72 | 69 | 98
CC(C)CC(NC(=O)OC(C)(C)C)C(=O)NC(C(=O)NC(C)C(N)=O)C(C)C (stereo unspecified) | 99 | 94 | 85 | 87 | 102
COc1ccc(-c2nnc3c4ccccc4c(C)nn23)cc1 | 32* | 79 | 77 | 69 | 73
CCN(CC)CCNC(=O)c1cc2c(-c3ccc(Cl)cc3)nn(C)c2s1 | 2.5* | 21* | 1.5* | 2.8* | 1.1*
CC(C)COc1ccc(C(=O)Nc2ccc(SC(F)F)cc2)cc1 | . | . | 83 | . | 93
Cn1c(Cl)cnc1C1CC(=O)c2cc(Cl)ccc2O1 (stereo unspecified) | 0.2* | 16* | 2.8* | 39 | 1.8*
CC(C)N1C/C(=C/c2ccsc2)C(=O)/C(=C/c2ccsc2)C1 | . | . | 2.6* | . | 1.5*
CCCC1=C(C(=O)OCC)C(/C=C/c2ccccc2)n2ncnc2N1 (stereo unspecified) | 19* | 43* | 30 | 62 | 32
CCc1ccc(N(CC(=O)Nc2nc3ccc(C)cc3s2)S(=O)(=O)c2c(C)noc2C)cc1 | 3.3* | 98 | 28 | 50 | 23
O=C(CCCO)N/N=C/c1ccccc1[N+](=O)[O-] | . | . | 91 | . | 87
SMILES | H69AR growth 86K | Fibroblast inh | bCat KO growth | HUVEC inhibit | PTEN del growth
CCCCN(C)S(=O)(=O)c1cc(Br)cc2c1N(C(=O)C1CC1)CC2 | 31* | 92 | 25 | 77 | 42
O=C(Nc1ccccc1)OCc1cc(-c2ccccc2Cl)on1 | . | . | 91 | . | 90
Cc1cnc(C(=O)Nc2ccccc2-c2ccc(C)o2)cn1 | 80 | 95 | 93 | 95 | 88
CC(C)c1ccc(-c2c(C#N)c(N)nc(SCC(=O)N3CCCCC3)c2C#N)cc1 | 63 | 72 | 90 | 28* | 87
CC(C)(C)NC(=O)COC(=O)/C=C/c1ccc(F)cc1 | . | . | 105 | . | 91
COc1nc(-c2ccccc2)ccc1-c1noc(-c2ccccc2)n1 | 72 | 102 | 96 | 93 | 95
CCC(C)Sc1nc2c([nH]c3ccccc32)c(=O)n1C (stereo unspecified) | 55 | 84 | 79 | 92 | 75
Cc1c(C#N)c(N=CN(C)C)c(C(=O)c2ccc(Br)cc2)n1-c1ccccc1 | 70 | 97 | 90 | 95 | 83
COc1ccc2c(c1)[nH]c1c(=O)n(CCCn3ccnc3)cnc12 | 67 | 95 | 90 | 86 | 93
COC(=O)c1ccc2c(c1)C(C)(C)C(/C=C/c1ccc(OC)c(OC)c1OC)=[N+]2C | 4.1* | 6.5* | 4.9* | 5.3* | 0.6*
Cc1cccc(-n2c(SCC(=O)Nc3ccc4c(c3)OCO4)nnc2-c2ccoc2C)c1 | 9.2* | 59 | 98 | 48 | 92
O=C(Nc1ccc(O)c(-c2nc3ccccc3s2)c1)c1cccs1 | . | . | 91 | . | 100
CCOC(=O)c1c(NC(=O)CSc2nnc(C)s2)sc2c1CCC(C)C2 (stereo unspecified) | 44 | 95 | 79 | 94 | 82
COc1cc(OC)c(C(=O)OC(C)C(=O)Nc2cccc(C(F)(F)F)c2)cc1OC (stereo unspecified) | . | . | 86 | . | 88
CCc1nnc(NC(=O)c2cccc(C(=O)Nc3nnc(CC)s3)n2)s1 | 3.7* | 4.8* | 5.0* | 3.7* | 2.2*
N#Cc1nc(-c2ccc(OCc3ccccc3)cc2)oc1NCCCn1ccnc1 | 6.5* | 92 | 67 | 5.8* | 44
Cn1c(-c2ccc[nH]c2=O)nc2cc(Cl)ccc21 | . | . | 79 | . | 76
O=C(NCCCN1CCOCC1)C(=O)N/N=C/c1c2ccccc2cc2ccccc12 | . | . | 1.6* | . | 2.2*
Cc1ccc2[nH]c(=O)c(CN(Cc3ccco3)C(=O)c3ccncc3)cc2c1 | 23* | 83 | 28 | 58 | 24
CCOC(=O)C1=C(C)NC(=O)NC1c1ccoc1 (stereo unspecified) | . | . | 99 | . | .
Cc1cc(C)c(C)c(S(=O)(=O)NCc2ccc(C(=O)N3CCCCC3)cc2)c1C | 33* | 99 | 78 | 95 | 86
CCOc1ccc(-c2[nH]ncc2Oc2ccccc2OCC)c(O)c1 | 12* | 71 | 65 | 76 | 61
CCc1nnc(NC(=O)c2ccc3c(c2)C(=O)N(C(C)(C)C)C3=O)s1 | 39* | 101 | 99 | 87 | 97
